Test results reported in article PMC6170741 (Investigational new drugs, 2018).

Tests used:
[1] = test system: patients with solid tumors; test: Phase I safety and tolerability; assay type: in vivo
[2] = Single dose plasma pharmacokinetics in patients; assay type: in vivo, human; conditions: for Tmax: human, plasma, po, across all doses and regimens
Outline: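 Fasted patients took one oral capsule dose (Cycle 0) before repeat dosing began. Drug was quantified by liquid-liquid extraction and HPLC-MS/MS (range 1–1000 ng/mL; LLOQ 1.00 ng/mL). Non-compartmental analysis gave AUC(0–24) and Cmax, and variability was expressed as CV%.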

[3] = Repeat dose plasma pharmacokinetics in patients; assay type: in vivo, human
Outline: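 Fasted patients took oral capsules once daily. Steady-state plasma was sampled up to 24 h post-dose on day 8 (10 and 20 mg cohorts), day 15 (40–150 mg cohorts), day 7 (7-on/7-off) or day 22 (t.i.w.). Dose-reduced patients were sampled at the new dose. Drug was measured by liquid-liquid extraction and HPLC-MS/MS (validated 1–1000 ng/mL; LLOQ 1.00 ng/mL). Parameters were derived non-compartmentally.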

[4] = test system: patients with solid tumors; test: Clinical activity; assay type: in vivo, human
[5] = test system: blood glucose and insulin levels; test: Pharmacodynamics: insulin after standardized meal, 1,5-anhydroglucitol; assay type: in vivo, human
AKT1 = conditions: read-out: AKT1 Ki*; cited from earlier work
AKT3 = conditions: read-out: AKT3 Ki*; cited from earlier work
[6] = any cause, all cohorts, N = 77, CTCAE v3.0
[7] = 75 mg, continuous daily regimen
[8] = repeat dose, 75 mg, continuous daily regimen

Structure (SMILES): Cn1ncc(Cl)c1-c1cc(C(=O)N[C@H](CN)Cc2ccc(F)c(F)c2)oc1Cl [GSK2141795]
- DLTs ([1]; 75 mg qd 7-on/7-off cohort): No DLTs
- DLTs ([1]; 75 mg t.i.w. cohort): No DLTs
- DLTs ([1]; 100 mg qd 7-on/7-off cohort): Two DLTs, grade 3 hyperglycemia and grade 3 rash
- DLTs ([1]; 100 mg qd cohort (exceeded the MTD)): two DLTs, including grade 1 stomatitis that did not resolve, leading to a treatment delay of >14 days, as well as grade 4 hypoglycemia
- DLTs ([1]; 100 mg t.i.w. cohort): No DLTs
- DLTs ([1]; 150 mg qd cohort (exceeded the MTD)): two DLTs of grade 3 hyperglycemia
- maximum tolerated dose (MTD) ([1]; 7-on/7-off schedule): 75 mg
- hyperglycemia, patients ([1]; all cohorts): 22%
- rash, patients ([1]; all cohorts): 22%
- patients with DLTs ([1]; all cohorts, cycle 1): 7 patients
- Abdominal pain, Grade 1 [1, 6]: 13 (17) n (%)
- Abdominal pain, Grade 2 [1, 6]: 4 (5) n (%)
- Abdominal pain, Grade 3 [1, 6]: 3 (4) n (%)
- Abdominal pain, Grade 4 [1, 6]: 0 n (%)
- Abdominal pain, Total [1, 6]: 20 (26) n (%)
- Back pain, Grade 1 [1, 6]: 11 (14) n (%)
- Back pain, Grade 2 [1, 6]: 3 (4) n (%)
- Back pain, Grade 3 [1, 6]: 1 (1) n (%)
- Back pain, Grade 4 [1, 6]: 0 n (%)
- Back pain, Total [1, 6]: 15 (19) n (%)
- Constipation, Grade 1 [1, 6]: 14 (18) n (%)
- Constipation, Grade 2 [1, 6]: 3 (4) n (%)
- Constipation, Grade 3 [1, 6]: 0 n (%)
- Constipation, Grade 4 [1, 6]: 0 n (%)
- Constipation, Total [1, 6]: 17 (22) n (%)
- Cough, Grade 1 [1, 6]: 9 (12) n (%)
- Cough, Grade 2 [1, 6]: 0 n (%)
- Cough, Grade 3 [1, 6]: 0 n (%)
- Cough, Grade 4 [1, 6]: 0 n (%)
- Cough, Total [1, 6]: 9 (12) n (%)
- Decreased appetite, Grade 1 [1, 6]: 23 (30) n (%)
- Decreased appetite, Grade 2 [1, 6]: 6 (8) n (%)
- Decreased appetite, Grade 3 [1, 6]: 0 n (%)
- Decreased appetite, Grade 4 [1, 6]: 1 (1) n (%)
- Decreased appetite, Total [1, 6]: 30 (39) n (%)
- Diarrhea, Grade 1 [1, 6]: 33 (43) n (%)
- Diarrhea, Grade 2 [1, 6]: 13 (17) n (%)
- Diarrhea, Grade 3 [1, 6]: 3 (4) n (%)
- Diarrhea, Grade 4 [1, 6]: 0 n (%)
- Diarrhea, Total [1, 6]: 49 (64) n (%)
- Dizziness, Grade 1 [1, 6]: 12 (16) n (%)
- Dizziness, Grade 2 [1, 6]: 0 n (%)
- Dizziness, Grade 3 [1, 6]: 0 n (%)
- Dizziness, Grade 4 [1, 6]: 0 n (%)
- Dizziness, Total [1, 6]: 12 (16) n (%)
- Dysgeusia, Grade 1 [1, 6]: 7 (9) n (%)
- Dysgeusia, Grade 2 [1, 6]: 1 (1) n (%)
- Dysgeusia, Grade 3 [1, 6]: 0 n (%)
- Dysgeusia, Grade 4 [1, 6]: 0 n (%)
- Dysgeusia, Total [1, 6]: 8 (10) n (%)
- Dyspnea, Grade 1 [1, 6]: 10 (13) n (%)
- Dyspnea, Grade 2 [1, 6]: 3 (4) n (%)
- Dyspnea, Grade 3 [1, 6]: 2 (3) n (%)
- Dyspnea, Grade 4 [1, 6]: 0 n (%)
- Dyspnea, Total [1, 6]: 15 (19) n (%)
- Fatigue, Grade 1 [1, 6]: 21 (27) n (%)
- Fatigue, Grade 2 [1, 6]: 16 (21) n (%)
- Fatigue, Grade 3 [1, 6]: 0 n (%)
- Fatigue, Grade 4 [1, 6]: 1 (1) n (%)
- Fatigue, Total [1, 6]: 38 (49) n (%)
- Headache, Grade 1 [1, 6]: 7 (9) n (%)
- Headache, Grade 2 [1, 6]: 0 n (%)
- Headache, Grade 3 [1, 6]: 1 (1) n (%)
- Headache, Grade 4 [1, 6]: 1 (1) n (%)
- Headache, Total [1, 6]: 9 (12) n (%)
- Hyperglycemia, Grade 1 [1, 6]: 2 (3) n (%)
- Hyperglycemia, Grade 2 [1, 6]: 9 (12) n (%)
- Hyperglycemia, Grade 3 [1, 6]: 5 (6) n (%)
- Hyperglycemia, Grade 4 [1, 6]: 1 (1) n (%)
- Hyperglycemia, Total [1, 6]: 17 (22) n (%)
- Mucosal inflammation, Grade 1 [1, 6]: 7 (9) n (%)
- Mucosal inflammation, Grade 2 [1, 6]: 1 (1) n (%)
- Mucosal inflammation, Grade 3 [1, 6]: 0 n (%)
- Mucosal inflammation, Grade 4 [1, 6]: 0 n (%)
- Mucosal inflammation, Total [1, 6]: 8 (10) n (%)
- Nausea, Grade 1 [1, 6]: 42 (55) n (%)
- Nausea, Grade 2 [1, 6]: 4 (5) n (%)
- Nausea, Grade 3 [1, 6]: 1 (1) n (%)
- Nausea, Grade 4 [1, 6]: 0 n (%)
- Nausea, Total [1, 6]: 47 (61) n (%)
- Peripheral edema, Grade 1 [1, 6]: 9 (12) n (%)
- Peripheral edema, Grade 2 [1, 6]: 0 n (%)
- Peripheral edema, Grade 3 [1, 6]: 0 n (%)
- Peripheral edema, Grade 4 [1, 6]: 0 n (%)
- Peripheral edema, Total [1, 6]: 9 (12) n (%)
- Pyrexia, Grade 1 [1, 6]: 10 (13) n (%)
- Pyrexia, Grade 2 [1, 6]: 2 (3) n (%)
- Pyrexia, Grade 3 [1, 6]: 0 n (%)
- Pyrexia, Grade 4 [1, 6]: 0 n (%)
- Pyrexia, Total [1, 6]: 12 (16) n (%)
- Rash, Grade 1 [1, 6]: 8 (10) n (%)
- Rash, Grade 2 [1, 6]: 8 (10) n (%)
- Rash, Grade 3 [1, 6]: 1 (1) n (%)
- Rash, Grade 4 [1, 6]: 0 n (%)
- Rash, Total [1, 6]: 17 (22) n (%)
- Urinary tract infection, Grade 1 [1, 6]: 6 (8) n (%)
- Urinary tract infection, Grade 2 [1, 6]: 6 (8) n (%)
- Urinary tract infection, Grade 3 [1, 6]: 0 n (%)
- Urinary tract infection, Grade 4 [1, 6]: 0 n (%)
- Urinary tract infection, Total [1, 6]: 12 (16) n (%)
- Vomiting, Grade 1 [1, 6]: 29 (38) n (%)
- Vomiting, Grade 2 [1, 6]: 3 (4) n (%)
- Vomiting, Grade 3 [1, 6]: 1 (1) n (%)
- Vomiting, Grade 4 [1, 6]: 0 n (%)
- Vomiting, Total [1, 6]: 33 (43) n (%)
- Weight decreased, Grade 1 [1, 6]: 12 (16) n (%)
- Weight decreased, Grade 2 [1, 6]: 5 (6) n (%)
- Weight decreased, Grade 3 [1, 6]: 0 n (%)
- Weight decreased, Grade 4 [1, 6]: 0 n (%)
- Weight decreased, Total [1, 6]: 17 (22) n (%)
- dose reductions for diarrhea ([1]; at the RP2D): 2 patients
- dose reductions for rash ([1]; at the RP2D): 3 patients
- grade 3 hyperglycemia ([1]; at the RP2D (75 mg qd), % of patients): 4%
- patients withdrawn as a result of an AE ([1]; of 77 enrolled (17%), at study completion): 13 patients
- recommended phase II dose (RP2D) ([1]; once-daily dosing, oral): 75 mg
- maximum tolerated dose (MTD) ([1]; qd dosing): 75 mg
- mean variability (CV%) in exposure, AUC(0–24) [2, 7]: 37%
- mean variability (CV%) in exposure, Cmax [2, 7]: 62%
- Tmax ([2]; Tmax, majority): 2 to 4 h
- Tmax ([2]; median time to maximal concentration (Tmax)): 3 to 8 h
- time to reach steady-state ([3]; continuous qd dosing): approximately 14 days
- concentration at 24 h ([3]; human, plasma, oral, 20 mg, C24, repeat dose 20 mg once daily (n = 1), day 8): 42.1 ng/mL
- Cmax ([3]; human, plasma, oral, 20 mg, Cmax, repeat dose 20 mg once daily (n = 1), day 8): 90.3 ng/mL
- Tmax ([3]; human, plasma, oral, 20 mg, Tmax, repeat dose 20 mg once daily (n = 1), day 8): 3 h
- Tmax ([3]; human, plasma, oral, median Tmax, repeat dose, generally): 2 to 4 h
- CV% in exposure, AUC(0–24) [3, 8]: 52%
- CV% in exposure, Cmax [3, 8]: 50%
- endometrial cancer patients with stable disease (SD) on therapy for more than 6 months ([4]; 75 mg qd): 4 patients
- prostate cancer patients with stable disease (SD) on therapy for more than 6 months ([4]; 75 mg qd): 3 patients
- partial responses (PRs) ([4]; RP2D 75 mg qd): two partial responses
- patients withdrawn due to disease progression ([4]; of 77 enrolled (68%), at study completion): 52 patients
- insulin levels following a standardized meal, day 15 compared with screening ([5]; 5 patients with matched insulin samples, cycle 1 day 15): Three of the five patients had two-fold greater insulin levels
- association of decreased 1,5-AG with GSK2141795 concentrations ([5]; screening vs steady state, linear regression): this association was not consistent across the study or across tumor types
- Ki (AKT1): 0.066 nM
- Ki (AKT3): 1.5 nM
